# Test results from ChEMBL document CHEMBL1138564, “Microwave-induced synthesis and anti-microbial activities of 7,10,11,12-tetrahydrobenzo[c]acridin-8(9H)-one derivatives” (2009).
# The source made the active and inactive calls. The calls are words filed in the database; no cut-off is given here.
# Assays:
# Proteus vulgaris [1] = assay: Antimicrobial activity against Proteus vulgaris NCIM 2027 at 1000 ug/disk after 24 hrs by disk diffusion method; format: functional; conditions: NCIM 2027, 24 h, read-out: DIZ
# How it was run: (§1)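 Disc diffusion on Mueller–Hinton agar. 100 µl of bacterial suspension at 10⁸ CFU/ml is spread on the plate. Discs carry test compounds at two loadings, dissolved in DMSO; DMSO alone serves as negative control. Ofloxacin disc is the positive reference. Plates are incubated at 37 °C for 24 h, and the inhibition zone diameter is measured.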
# [2] = test system: Rhodococcus corynebacterioides; assay: Antimicrobial activity against Corynebacterium rubrum NCIM 2252 at 500 ug/disk after 24 hrs by disk diffusion method; format: functional; conditions: Rhodococcoides corynebacterioides, NCIM 2252, 24 h; read-out: DIZ; how it was run: as §1
# Aliivibrio fischeri [3] = assay: Antimicrobial activity against Vibrio fischeri NCIM 2154 at 1000 ug/disk after 24 hrs by disk diffusion method; format: functional; conditions: NCIM 2154, 24 h, read-out: DIZ
# How it was run: (§2)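 Disc diffusion. 100 µl of bacterial suspension at 10⁸ CFU/ml was spread on Mueller–Hinton agar. Discs loaded with test compound dissolved in DMSO were placed on the lawn, with a DMSO-only disc as negative control. Plates were incubated at 37 °C for 24 h, and the inhibition zone diameter was measured.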
# Aliivibrio fischeri [4] = assay: Antimicrobial activity against Vibrio fischeri NCIM 2154 after 24 hrs by serial dilution method; format: functional; conditions: NCIM 2154, 24 h
# Aspergillus parasiticus [5] = assay: Antimicrobial activity against Aspergillus parasiticus NCIM 904 at 1000 ug/disk after 72 hrs by disk diffusion method; format: functional; conditions: NCIM 904, 72 h, read-out: DIZ
# How it was run: (§3)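 Disc diffusion on Sabouraud's dextrose agar. 100 µl of fungal suspension at 10⁶ CFU/ml is spread on the plate. Discs carry test compounds at two loadings in DMSO; DMSO alone is the negative control. Clotrimazole disc is the positive reference. Plates are incubated at 27 °C for 72 h, and the zone of inhibition diameter is measured.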
# Aliivibrio fischeri [6] = assay: Antimicrobial activity against Vibrio fischeri NCIM 2154 at 500 ug/disk after 24 hrs by disk diffusion method; format: functional; conditions: NCIM 2154, 24 h, read-out: DIZ; how it was run: as §2
# Bacillus cereus [7] = assay: Antimicrobial activity against Bacillus cereus NCIM 2155 at 500 ug/disk after 24 hrs by disk diffusion method; format: functional; conditions: NCIM 2155, 24 h, read-out: DIZ; how it was run: as §1
# Klebsiella aerogenes [8] = assay: Antimicrobial activity against Klebsiella aerogenes NCIM 2239 at 500 ug/disk after 24 hrs by disk diffusion method; format: functional; conditions: NCIM 2239, 24 h, read-out: DIZ; how it was run: as §1
# Rhodotorula mucilaginosa [9] = assay: Antimicrobial activity against Rhodotorula rubra NCIM 3174 at 1000 ug/disk after 72 hrs by disk diffusion method; format: functional; conditions: NCIM 3174, 72 h, read-out: DIZ
# How it was run: (§4)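 Fungal disc diffusion. 100 µl of suspension at 10⁶ CFU/ml was spread on Sabouraud's dextrose agar. Discs carrying test compound in DMSO were applied, with a DMSO-only disc as negative control. Plates were incubated at 27 °C for 72 h, and the zone of inhibition diameter was measured.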
# Pseudomonas aeruginosa = assay: Antimicrobial activity against Pseudomonas aeruginosa NCIM 2200 at 1000 ug/disk after 24 hrs by disk diffusion method; format: functional; how it was run: as §1
# Salmonella typhimurium [10] = assay: Antimicrobial activity against Salmonella Typhimurium NCIM 2501 at 500 ug/disk after 24 hrs by disk diffusion method; format: functional, Salmonella enterica subsp. enterica serovar Typhimurium; conditions: Salmonella enterica, NCIM 2501, 24 h; read-out: DIZ; how it was run: as §2
# Rhodotorula mucilaginosa [11] = assay: Antimicrobial activity against Rhodotorula rubra NCIM 3174 after 72 hrs by serial dilution method; format: functional; conditions: NCIM 3174, 72 h
# How it was run: (§5)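 MIC by broth dilution in Sabouraud's dextrose broth, run only on fungi found sensitive in the disc assay. Twofold serial dilutions were made in 1 ml broth per tube, covering 3.9 to 1000. Inoculated tubes were incubated at 27 °C for 72 h.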
# Aspergillus parasiticus [12] = assay: Antimicrobial activity against Aspergillus parasiticus NCIM 904 at 500 ug/disk after 72 hrs by disk diffusion method; format: functional; conditions: NCIM 904, 72 h, read-out: DIZ; how it was run: as §3
# Lipomyces lipofer [13] = assay: Antimicrobial activity against Lipomyces lipofer NCIM 3252 at 500 ug/disk after 72 hrs by disk diffusion method; format: functional; conditions: NCIM 3252, 72 h, read-out: DIZ; how it was run: as §3
# Penicillium chrysogenum = assay: Antimicrobial activity against Penicillium chrysogenum NCIM 707 at 500 ug/disk after 72 hrs by disk diffusion method; format: functional; how it was run: as §3
# Bacillus subtilis [14] = assay: Antimicrobial activity against Bacillus subtilis NCIM 2063 after 24 hrs by serial dilution method; format: functional; conditions: NCIM 2063, 24 h
# How it was run: (§6)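 Broth dilution MIC in nutrient broth, run only for organisms found sensitive in disc diffusion. Compounds are two-fold serially diluted in 1 ml sterile broth per tube, spanning 3.9 to 1000. Inoculated tubes are incubated at 37 °C for 24 h.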
# Aspergillus fumigatus = assay: Antimicrobial activity against Aspergillus fumigatus NCIM 902 at 1000 ug/disk after 72 hrs by disk diffusion method; format: functional; conditions: NCIM 902, 72 h, read-out: DIZ; how it was run: as §3
# Rhodotorula mucilaginosa [15] = assay: Antimicrobial activity against Rhodotorula rubra NCIM 3174 at 500 ug/disk after 72 hrs by disk diffusion method; format: functional; conditions: NCIM 3174, 72 h, read-out: DIZ; how it was run: as §4
# [16] = test system: Rhodococcus corynebacterioides; assay: Antimicrobial activity against Corynebacterium rubrum NCIM 2252 at 1000 ug/disk after 24 hrs by disk diffusion method; format: functional; conditions: Rhodococcoides corynebacterioides, NCIM 2252, 24 h; read-out: DIZ; how it was run: as §1
# Bacillus subtilis [17] = assay: Antimicrobial activity against Bacillus subtilis NCIM 2063 at 500 ug/disk after 24 hrs by disk diffusion method; format: functional; conditions: NCIM 2063, 24 h, read-out: DIZ; how it was run: as §1
# Staphylococcus [18] = assay: Antimicrobial activity against Staphylococcus albus NCIM 2178 at 1000 ug/disk after 24 hrs by disk diffusion method; format: functional; conditions: NCIM 2178, 24 h, read-out: DIZ; how it was run: as §2
# Proteus vulgaris [19] = assay: Antimicrobial activity against Proteus vulgaris NCIM 2027 at 500 ug/disk after 24 hrs by disk diffusion method; format: functional; conditions: NCIM 2027, 24 h, read-out: DIZ; how it was run: as §1
# Bacillus cereus [20] = assay: Antimicrobial activity against Bacillus cereus NCIM 2155 at 1000 ug/disk after 24 hrs by disk diffusion method; format: functional; conditions: NCIM 2155, 24 h, read-out: DIZ; how it was run: as §1
# Escherichia coli [21] = assay: Antimicrobial activity against Escherichia coli NCIM 2065 at 1000 ug/disk after 24 hrs by disk diffusion method; format: functional; conditions: NCIM 2065, 24 h, read-out: DIZ; how it was run: as §1
# Escherichia coli [22] = assay: Antimicrobial activity against Escherichia coli NCIM 2065 at 500 ug/disk after 24 hrs by disk diffusion method; format: functional; conditions: NCIM 2065, 24 h, read-out: DIZ; how it was run: as §1
# Aspergillus flavus [23] = assay: Antimicrobial activity against Aspergillus flavus NCIM 902 at 500 ug/disk after 72 hrs by disk diffusion method; format: functional; conditions: NCIM 902, 72 h, read-out: DIZ; how it was run: as §3
# Escherichia coli [24] = assay: Antimicrobial activity against Escherichia coli NCIM 2065 after 24 hrs by serial dilution method; format: functional; conditions: NCIM 2065, 24 h; how it was run: as §6
# Lipomyces lipofer [25] = assay: Antimicrobial activity against Lipomyces lipofer NCIM 3252 at 1000 ug/disk after 72 hrs by disk diffusion method; format: functional; conditions: NCIM 3252, 72 h, read-out: DIZ; how it was run: as §3
# Klebsiella aerogenes [26] = assay: Antimicrobial activity against Klebsiella aerogenes NCIM 2239 at 1000 ug/disk after 24 hrs by disk diffusion method; format: functional; conditions: NCIM 2239, 24 h, read-out: DIZ; how it was run: as §1
# Trichoderma viride [27] = assay: Antimicrobial activity against Trichoderma viride NCIM 1195 at 500 ug/disk after 72 hrs by disk diffusion method; format: functional; conditions: NCIM 1195, 72 h, read-out: DIZ; how it was run: as §4
# Trichoderma viride [28] = assay: Antimicrobial activity against Trichoderma viride NCIM 1195 after 72 hrs by serial dilution method; format: functional; conditions: NCIM 1195, 72 h; how it was run: as §5
# Salmonella typhimurium [29] = assay: Antimicrobial activity against Salmonella Typhimurium NCIM 2501 at 1000 ug/disk after 24 hrs by disk diffusion method; format: functional, Salmonella enterica subsp. enterica serovar Typhimurium; conditions: Salmonella enterica, NCIM 2501, 24 h; read-out: DIZ; how it was run: as §2
# Staphylococcus [30] = assay: Antimicrobial activity against Staphylococcus albus NCIM 2178 at 500 ug/disk after 24 hrs by disk diffusion method; format: functional; conditions: NCIM 2178, 24 h, read-out: DIZ; how it was run: as §2
# Aspergillus flavus [31] = assay: Antimicrobial activity against Aspergillus flavus NCIM 902 at 1000 ug/disk after 72 hrs by disk diffusion method; format: functional; conditions: NCIM 902, 72 h, read-out: DIZ; how it was run: as §3
structure (smiles),measurement,setting,value
O=C1CCCC2=C1C(c1cccc([N+](=O)[O-])c1)c1ccc3ccccc3c1N2 (centres undefined),zone of inhibition at 1000 µg/disc,Proteus vulgaris [1],9 mm
same,zone of inhibition at 500 µg/disc,[2],7 mm
same,zone of inhibition at 1000 µg/disc,Aliivibrio fischeri [3],9 mm
same,MIC,Aliivibrio fischeri [4],125 µg/mL
same,zone of inhibition at 1000 µg/disc,Aspergillus parasiticus [5],13 mm
same,zone of inhibition at 500 µg/disc,Aliivibrio fischeri [6],7 mm
same,zone of inhibition at 500 µg/disc,Bacillus cereus [7],7 mm
same,zone of inhibition at 500 µg/disc,Klebsiella aerogenes [8],7 mm
same,zone of inhibition at 1000 µg/disc,Rhodotorula mucilaginosa [9],14 mm
same,diameter of the inhibition zone (DIZ),Pseudomonas aeruginosa,inactive
same,zone of inhibition at 500 µg/disc,Salmonella typhimurium [10],7 mm
same,MIC,Rhodotorula mucilaginosa [11],3.9 µg/mL
same,zone of inhibition at 500 µg/disc,Aspergillus parasiticus [12],11 mm
same,zone of inhibition at 500 µg/disc,Lipomyces lipofer [13],8 mm
same,diameter of the inhibition zone (DIZ),Penicillium chrysogenum,inactive
same,MIC,Bacillus subtilis [14],31.2 µg/mL
same,zone of inhibition at 1000 µg/disc,Aspergillus fumigatus,9 mm
same,zone of inhibition at 500 µg/disc,Rhodotorula mucilaginosa [15],10 mm
same,zone of inhibition at 1000 µg/disc,[16],8 mm
same,zone of inhibition at 500 µg/disc,Bacillus subtilis [17],10 mm
same,zone of inhibition at 1000 µg/disc,Staphylococcus [18],11 mm
same,zone of inhibition at 500 µg/disc,Proteus vulgaris [19],7 mm
same,zone of inhibition at 1000 µg/disc,Bacillus cereus [20],10 mm
same,zone of inhibition at 1000 µg/disc,Escherichia coli [21],12 mm
same,zone of inhibition at 500 µg/disc,Escherichia coli [22],9 mm
same,zone of inhibition at 500 µg/disc,Aspergillus flavus [23],8 mm
same,MIC,Escherichia coli [24],31.2 µg/mL
same,zone of inhibition at 1000 µg/disc,Lipomyces lipofer [25],10 mm
same,zone of inhibition at 1000 µg/disc,Klebsiella aerogenes [26],9 mm
same,zone of inhibition at 500 µg/disc,Trichoderma viride [27],9 mm
same,MIC,Trichoderma viride [28],62.5 µg/mL
same,zone of inhibition at 1000 µg/disc,Salmonella typhimurium [29],10 mm
same,zone of inhibition at 500 µg/disc,Staphylococcus [30],8 mm
same,zone of inhibition at 1000 µg/disc,Aspergillus flavus [31],12 mm
